Square brackets hold non-standard residues; d marks the D form. Peptide text beside a SMILES is read from it. * marks the point of attachment. Fumaroyl(AlaGlyPheOH) = C[C@H](NC(=O)/C=C/C(=O)*)C(=O)NCC(=O)N[C@@H](Cc1ccccc1)C(=O)O; Fumaroyl(GlyGlyPheOH) = O=C(/C=C/C(=O)*)NCC(=O)NCC(=O)N[C@@H](Cc1ccccc1)C(=O)O; Chg = N[C@H](C(=O)O)C1CCCCC1; Dap = NC[C@H](N)C(=O)O
Experiments:
[1] = Inhibition of Plasmodium falciparum falcipain-2 after 12 hrs by fluorescence spectroscopy-based on-bead assay; set-up: concentration or dose not given beside the values; settings: concentration not given here
How it was run: (§1)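 Library members on resin (PEGA, theoretical loading 0.40 mmol/g; added as DMSO suspension, 0.64 mM final inhibitor) preincubated with enzyme 12 h, then Cbz-Phe-Arg-AMC 40 μM added; AMC release followed by fluorescence (ex 380/em 460 nm). Kinetics compared with inhibitor-free amino-PEGA resin.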

[2] = biological target: Rhodesain (Trypanosoma brucei rhodesiense) (UniProt Q95PM0); assay: Inhibition of Trypanosoma brucei rhodesiense rhodesain after 12 hrs by fluorescence spectroscopy-based on-bead assay; set-up: concentration or dose not given beside the values; settings: concentration not given here; how it was run: as §1
Sequence of Rhodesain (Trypanosoma brucei rhodesiense) (Q95PM0 1-450): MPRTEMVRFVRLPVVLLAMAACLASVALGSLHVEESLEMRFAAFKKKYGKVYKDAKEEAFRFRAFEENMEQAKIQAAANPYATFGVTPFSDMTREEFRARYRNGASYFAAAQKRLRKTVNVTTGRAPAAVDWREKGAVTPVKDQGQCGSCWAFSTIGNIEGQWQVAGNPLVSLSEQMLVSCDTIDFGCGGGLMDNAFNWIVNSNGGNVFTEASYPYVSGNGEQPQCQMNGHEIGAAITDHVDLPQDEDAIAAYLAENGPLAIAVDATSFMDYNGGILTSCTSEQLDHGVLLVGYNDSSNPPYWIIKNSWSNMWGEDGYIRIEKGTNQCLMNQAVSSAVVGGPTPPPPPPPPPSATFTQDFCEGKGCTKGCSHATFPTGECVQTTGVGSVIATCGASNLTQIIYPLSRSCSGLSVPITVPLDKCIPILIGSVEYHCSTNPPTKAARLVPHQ

CC(C)C[C@H](NC(=O)[C@@H](NC(=O)[C@H](CCC(N)=O)NC(=O)/C=C/C(=O)NCC(=O)NCC(=O)N[C@@H](Cc1ccccc1)C(=O)O)c1ccccc1)C(=O)N[C@H](C(N)=O)C(C)C (HELM PEPTIDE1{[O=C(/C=C/C(=O)[*:2])NCC(=O)NCC(=O)N[C@@H](Cc1ccccc1)C(=O)O].Q.[Phg].L.V.[am]}$$$$V2.0)
inhibition [1]: 50% | inhibition [2]: 62%

CC[C@H](C)[C@H](NC(=O)[C@H](CCC(N)=O)NC(=O)/C=C/C(=O)N[C@@H](C)C(=O)NCC(=O)N[C@@H](Cc1ccccc1)C(=O)O)C(=O)N[C@@H](C)C(=O)N[C@H](C(N)=O)C(C)C (HELM PEPTIDE1{[C[C@H](NC(=O)/C=C/C(=O)[*:2])C(=O)NCC(=O)N[C@@H](Cc1ccccc1)C(=O)O].Q.I.A.V.[am]}$$$$V2.0)
inhibition [1]: 43% | inhibition [2]: 29%

CC(C)C[C@H](NC(=O)[C@@H](NC(=O)[C@H](Cc1ccccc1)NC(=O)/C=C/C(=O)NCC(=O)NCC(=O)N[C@@H](Cc1ccccc1)C(=O)O)c1ccccc1)C(=O)N[C@H](C(N)=O)C(C)C (HELM PEPTIDE1{[O=C(/C=C/C(=O)[*:2])NCC(=O)NCC(=O)N[C@@H](Cc1ccccc1)C(=O)O].F.[Phg].L.V.[am]}$$$$V2.0)
inhibition [1]: 40% | inhibition [2]: 71%

CC(C)[C@H](NC(=O)[C@H](C)NC(=O)[C@@H](NC(=O)[C@H](CC(N)=O)NC(=O)/C=C/C(=O)N[C@@H](C)C(=O)NCC(=O)N[C@@H](Cc1ccccc1)C(=O)O)C1CCCCC1)C(N)=O (HELM PEPTIDE1{[C[C@H](NC(=O)/C=C/C(=O)[*:2])C(=O)NCC(=O)N[C@@H](Cc1ccccc1)C(=O)O].N.[O=C([C@@H](N[*:1])C1CCCCC1)[*:2]].A.V.[am]}$$$$V2.0)
inhibition [1]: 45% | inhibition [2]: 36%

CC(C)C[C@H](NC(=O)[C@H](C)NC(=O)/C=C/C(=O)NCC(=O)NCC(=O)N[C@@H](Cc1ccccc1)C(=O)O)C(=O)N[C@H](C(=O)N[C@H](C(N)=O)C(C)C)C(C)C (HELM PEPTIDE1{[O=C(/C=C/C(=O)[*:2])NCC(=O)NCC(=O)N[C@@H](Cc1ccccc1)C(=O)O].A.L.V.V.[am]}$$$$V2.0)
inhibition [1]: 29% | inhibition [2]: 55%

CC[C@H](C)[C@H](NC(=O)[C@H](CNC(C)=O)NC(=O)/C=C/C(=O)N[C@@H](C)C(=O)NCC(=O)N[C@@H](Cc1ccccc1)C(=O)O)C(=O)N[C@@H](C)C(=O)N[C@H](C(N)=O)C(C)C (HELM PEPTIDE1{[C[C@H](NC(=O)/C=C/C(=O)[*:2])C(=O)NCC(=O)N[C@@H](Cc1ccccc1)C(=O)O].[O=C([C@H](CN[*:3])N[*:1])[*:2]].I.A.V.[am]}|PEPTIDE2{[ac]}$PEPTIDE1,PEPTIDE2,2:R3-1:R2$$$V2.0)
inhibition [1]: 28% | inhibition [2]: 26%

CC(C)[C@H](NC(=O)[C@@H](NC(=O)[C@@H](NC(=O)[C@H](CCC(N)=O)NC(=O)/C=C/C(=O)N[C@@H](C)C(=O)NCC(=O)N[C@@H](Cc1ccccc1)C(=O)O)c1ccccc1)C(C)C)C(N)=O (HELM PEPTIDE1{[C[C@H](NC(=O)/C=C/C(=O)[*:2])C(=O)NCC(=O)N[C@@H](Cc1ccccc1)C(=O)O].Q.[Phg].V.V.[am]}$$$$V2.0)
inhibition [1]: 46% | inhibition [2]: 34%

CC(=O)NC[C@H](NC(=O)/C=C/C(=O)N[C@@H](C)C(=O)NCC(=O)N[C@@H](Cc1ccccc1)C(=O)O)C(=O)N[C@@H](Cc1ccccc1)C(=O)N[C@H](C(=O)N[C@H](C(N)=O)C(C)C)C(C)C (HELM PEPTIDE1{[C[C@H](NC(=O)/C=C/C(=O)[*:2])C(=O)NCC(=O)N[C@@H](Cc1ccccc1)C(=O)O].[O=C([C@H](CN[*:3])N[*:1])[*:2]].F.V.V.[am]}|PEPTIDE2{[ac]}$PEPTIDE1,PEPTIDE2,2:R3-1:R2$$$V2.0)
inhibition [1]: 32% | inhibition [2]: 44%

CC(C)C[C@H](NC(=O)[C@@H](NC(=O)[C@H](C)NC(=O)/C=C/C(=O)NCC(=O)NCC(=O)N[C@@H](Cc1ccccc1)C(=O)O)C1CCCCC1)C(=O)N[C@H](C(N)=O)C(C)C (HELM PEPTIDE1{[O=C(/C=C/C(=O)[*:2])NCC(=O)NCC(=O)N[C@@H](Cc1ccccc1)C(=O)O].A.[O=C([C@@H](N[*:1])C1CCCCC1)[*:2]].L.V.[am]}$$$$V2.0)
inhibition [1]: 43% | inhibition [2]: 60%

CC(C)C[C@H](NC(=O)[C@H](CCC(N)=O)NC(=O)/C=C/C(=O)NCC(=O)NCC(=O)N[C@@H](Cc1ccccc1)C(=O)O)C(=O)N[C@@H](C)C(=O)N[C@H](C(N)=O)C(C)C (HELM PEPTIDE1{[O=C(/C=C/C(=O)[*:2])NCC(=O)NCC(=O)N[C@@H](Cc1ccccc1)C(=O)O].Q.L.A.V.[am]}$$$$V2.0)
inhibition [1]: 40% | inhibition [2]: 38%

CC[C@H](C)[C@H](NC(=O)[C@H](CCC(N)=O)NC(=O)/C=C/C(=O)NCC(=O)NCC(=O)N[C@@H](Cc1ccccc1)C(=O)O)C(=O)N[C@@H](C)C(=O)N[C@H](C(N)=O)C(C)C (HELM PEPTIDE1{[O=C(/C=C/C(=O)[*:2])NCC(=O)NCC(=O)N[C@@H](Cc1ccccc1)C(=O)O].Q.I.A.V.[am]}$$$$V2.0)
inhibition [1]: 38% | inhibition [2]: 38%

CC(C)[C@H](NC(=O)[C@H](C)NC(=O)[C@@H](NC(=O)[C@H](Cc1ccccc1)NC(=O)/C=C/C(=O)N[C@@H](C)C(=O)NCC(=O)N[C@@H](Cc1ccccc1)C(=O)O)C1CCCCC1)C(N)=O (HELM PEPTIDE1{[C[C@H](NC(=O)/C=C/C(=O)[*:2])C(=O)NCC(=O)N[C@@H](Cc1ccccc1)C(=O)O].F.[O=C([C@@H](N[*:1])C1CCCCC1)[*:2]].A.V.[am]}$$$$V2.0)
inhibition [1]: 29% | inhibition [2]: 21%

CC[C@H](C)[C@H](NC(=O)[C@H](Cc1ccccc1)NC(=O)/C=C/C(=O)N[C@@H](C)C(=O)NCC(=O)N[C@@H](Cc1ccccc1)C(=O)O)C(=O)N[C@@H](C)C(=O)N[C@H](C(N)=O)C(C)C (HELM PEPTIDE1{[C[C@H](NC(=O)/C=C/C(=O)[*:2])C(=O)NCC(=O)N[C@@H](Cc1ccccc1)C(=O)O].F.I.A.V.[am]}$$$$V2.0)
inhibition [1]: 29% | inhibition [2]: 40%

CC(C)C[C@H](NC(=O)[C@@H](NC(=O)[C@H](Cc1ccccc1)NC(=O)/C=C/C(=O)N[C@@H](C)C(=O)NCC(=O)N[C@@H](Cc1ccccc1)C(=O)O)c1ccccc1)C(=O)N[C@H](C(N)=O)C(C)C (HELM PEPTIDE1{[C[C@H](NC(=O)/C=C/C(=O)[*:2])C(=O)NCC(=O)N[C@@H](Cc1ccccc1)C(=O)O].F.[Phg].L.V.[am]}$$$$V2.0)
inhibition [1]: 53% | inhibition [2]: 68%

CC(C)[C@H](NC(=O)[C@@H](NC(=O)[C@H](Cc1ccccc1)NC(=O)[C@H](CCC(N)=O)NC(=O)/C=C/C(=O)N[C@@H](C)C(=O)NCC(=O)N[C@@H](Cc1ccccc1)C(=O)O)C(C)C)C(N)=O (HELM PEPTIDE1{[C[C@H](NC(=O)/C=C/C(=O)[*:2])C(=O)NCC(=O)N[C@@H](Cc1ccccc1)C(=O)O].Q.F.V.V.[am]}$$$$V2.0)
inhibition [1]: 58% | inhibition [2]: 45%

CC(=O)NC[C@H](NC(=O)/C=C/C(=O)N[C@@H](C)C(=O)NCC(=O)N[C@@H](Cc1ccccc1)C(=O)O)C(=O)N[C@H](C(=O)N[C@@H](C)C(=O)N[C@H](C(N)=O)C(C)C)c1ccccc1 (HELM PEPTIDE1{[C[C@H](NC(=O)/C=C/C(=O)[*:2])C(=O)NCC(=O)N[C@@H](Cc1ccccc1)C(=O)O].[O=C([C@H](CN[*:3])N[*:1])[*:2]].[Phg].A.V.[am]}|PEPTIDE2{[ac]}$PEPTIDE1,PEPTIDE2,2:R3-1:R2$$$V2.0)
inhibition [1]: 35% | inhibition [2]: 34%

CC(=O)NC[C@H](NC(=O)/C=C/C(=O)N[C@@H](C)C(=O)NCC(=O)N[C@@H](Cc1ccccc1)C(=O)O)C(=O)N[C@H](C(=O)N[C@@H](CC(C)C)C(=O)N[C@H](C(N)=O)C(C)C)c1ccccc1 (HELM PEPTIDE1{[C[C@H](NC(=O)/C=C/C(=O)[*:2])C(=O)NCC(=O)N[C@@H](Cc1ccccc1)C(=O)O].[O=C([C@H](CN[*:3])N[*:1])[*:2]].[Phg].L.V.[am]}|PEPTIDE2{[ac]}$PEPTIDE1,PEPTIDE2,2:R3-1:R2$$$V2.0)
inhibition [1]: 52% | inhibition [2]: 56%

CC[C@H](C)[C@H](NC(=O)[C@H](C)NC(=O)/C=C/C(=O)NCC(=O)NCC(=O)N[C@@H](Cc1ccccc1)C(=O)O)C(=O)N[C@@H](C)C(=O)N[C@H](C(N)=O)C(C)C (HELM PEPTIDE1{[O=C(/C=C/C(=O)[*:2])NCC(=O)NCC(=O)N[C@@H](Cc1ccccc1)C(=O)O].A.I.A.V.[am]}$$$$V2.0)
inhibition [1]: 54% | inhibition [2]: 31%

CC(C)[C@H](NC(=O)[C@@H](NC(=O)[C@@H](NC(=O)[C@H](C)NC(=O)/C=C/C(=O)NCC(=O)NCC(=O)N[C@@H](Cc1ccccc1)C(=O)O)c1ccccc1)C(C)C)C(N)=O (HELM PEPTIDE1{[O=C(/C=C/C(=O)[*:2])NCC(=O)NCC(=O)N[C@@H](Cc1ccccc1)C(=O)O].A.[Phg].V.V.[am]}$$$$V2.0)
inhibition [1]: 56% | inhibition [2]: 36%

CC(C)[C@H](NC(=O)[C@@H](NC(=O)[C@@H](NC(=O)[C@H](Cc1ccccc1)NC(=O)/C=C/C(=O)NCC(=O)NCC(=O)N[C@@H](Cc1ccccc1)C(=O)O)C1CCCCC1)C(C)C)C(N)=O (HELM PEPTIDE1{[O=C(/C=C/C(=O)[*:2])NCC(=O)NCC(=O)N[C@@H](Cc1ccccc1)C(=O)O].F.[O=C([C@@H](N[*:1])C1CCCCC1)[*:2]].V.V.[am]}$$$$V2.0)
inhibition [1]: 48% | inhibition [2]: 49%

CC(=O)NC[C@H](NC(=O)/C=C/C(=O)N[C@@H](C)C(=O)NCC(=O)N[C@@H](Cc1ccccc1)C(=O)O)C(=O)N[C@H](C(=O)N[C@H](C(=O)N[C@H](C(N)=O)C(C)C)C(C)C)C1CCCCC1 ({Fumaroyl(AlaGlyPheOH)}-[Dap](Ac)[Chg]VV-NH2)
inhibition [1]: 40% | inhibition [2]: 46%

CC(=O)NC[C@H](NC(=O)/C=C/C(=O)NCC(=O)NCC(=O)N[C@@H](Cc1ccccc1)C(=O)O)C(=O)N[C@H](C(=O)N[C@H](C(=O)N[C@H](C(N)=O)C(C)C)C(C)C)C1CCCCC1 ({Fumaroyl(GlyGlyPheOH)}-[Dap](Ac)[Chg]VV-NH2)
inhibition [1]: 52% | inhibition [2]: 52%
